Measured values from ChEMBL document CHEMBL5360562 (Eur J Med Chem, 2023).

Assays:
[1] = test system: Acinetobacter baumannii; assay: Potentiation of Clarithromycin antibacterial activity against Acinetobacter baumannii AB5075 assessed as fold reduction in clarithromycin MIC at 30 uM incubated for 16 hrs by broth microdilution method; type: functional
In short: (§1)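 Checkerboard-style potentiation by broth microdilution. 6 h day cultures in CAMHB diluted to 5×10^5 CFU/mL. Adjuvant added from 10 mM DMSO stock at fixed concentration throughout. […] Controls: antibiotic alone, adjuvant alone, media only. Incubated stationary at 37 °C for 16 h. MIC is lowest concentration with no visible growth; fold reduction taken against the antibiotic-alone lane.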

[2] = Stability of compound in human plasma assessed as parent compound remaining measured at 4 hrs; type: ADME, cell-free
In short: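 Compound at 20 μM final in human plasma (from 10 mM DMSO stock), 37 °C; aliquots at 0, 30, 60, 120, 240 min quenched in internal standard in 1:1 ACN/MeOH, centrifuged, supernatant analysed by UPLC-MRM. Peak-area ratio to internal standard expressed as % parent remaining relative to 0 min; half-life calculated.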

[3] = test system: Acinetobacter baumannii; assay: Potentiation of erythromycin antibacterial activity against Acinetobacter baumannii AB5075 assessed as erythromycin MIC at 30 uM incubated for 16 hrs by broth microdilution method; type: functional
[4] = test system: Acinetobacter baumannii; assay: Potentiation of Clarithromycin antibacterial activity against Acinetobacter baumannii AB5075 assessed as reduction in clarithromycin MIC at 20 uM incubated for 16 hrs by broth microdilution method; type: functional
[5] = test system: Acinetobacter baumannii; assay: Antibacterial activity against Acinetobacter baumannii AB5075 assessed as reduction in bacterial growth incubated for 16 hrs by broth microdilution method; type: functional
[6] = test system: Acinetobacter baumannii; assay: Potentiation of erythromycin antibacterial activity against Acinetobacter baumannii AB5075 assessed as erythromycin MIC at 10 uM incubated for 16 hrs by broth microdilution method; type: functional
[7] = test system: Escherichia coli; assay: Potentiation of Clarithromycin antibacterial activity against Escherichia coli ATCC 25922 assessed as clarithromycin MIC at 3 uM incubated for 16 hrs by broth microdilution method; type: functional
[8] = test system: Acinetobacter baumannii; assay: Potentiation of rifampicin antibacterial activity against Acinetobacter baumannii AB5075 assessed as rifampicin MIC at 5 uM incubated for 16 hrs by broth microdilution method; type: functional
In short: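 A. baumannii AB5075 6 h day cultures in CAMHB subcultured to 5×10^5 CFU/mL; adjuvant added from 10 mM DMSO stock at fixed concentration, then rifampicin (DMSO) twofold serially diluted in adjuvant-containing broth. Antibiotic-alone and adjuvant-alone control lanes.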

[9] = test system: Acinetobacter baumannii; assay: Potentiation of erythromycin antibacterial activity against Acinetobacter baumannii AB5075 assessed as erythromycin MIC at 7.5 uM incubated for 16 hrs by broth microdilution method; type: functional
[10] = test system: Acinetobacter baumannii; assay: Potentiation of Clarithromycin antibacterial activity against Acinetobacter baumannii AB5674 assessed as clarithromycin MIC at 10 uM incubated for 16 hrs by broth microdilution method; type: functional
[11] = test system: Acinetobacter baumannii; assay: Potentiation of rifampicin antibacterial activity against Acinetobacter baumannii AB5075 assessed as rifampicin MIC at 10 uM incubated for 16 hrs by broth microdilution method; type: functional
[12] = Therapeutic index, ratio of IC50 for antiproliferative against human HepG2 cells assessed as reduction in cell viability to MIC for potentiation of Clarithromycin antibacterial activity against Acinetobacter baumannii […] assessed as clarithromycin MIC; type: toxicity, cell-based; conditions: read-out: TI
[13] = test system: Acinetobacter baumannii; assay: Potentiation of erythromycin antibacterial activity against Acinetobacter baumannii AB5075 assessed as erythromycin MIC at 2.5 uM incubated for 16 hrs by broth microdilution method; type: functional
[14] = test system: Acinetobacter baumannii; assay: Potentiation of Clarithromycin antibacterial activity against Acinetobacter baumannii AB4498 assessed as clarithromycin MIC at 10 uM incubated for 16 hrs by broth microdilution method; type: functional
[15] = test system: Acinetobacter baumannii; assay: Potentiation of rifampicin antibacterial activity against Acinetobacter baumannii AB5075 assessed as fold reduction in rifampicin MIC at 10 uM incubated for 16 hrs by broth microdilution method; type: functional
[16] = test system: Escherichia coli; assay: Potentiation of Clarithromycin antibacterial activity against Escherichia coli ATCC 25922 assessed as clarithromycin MIC at 3.75 uM incubated for 16 hrs by broth microdilution method; type: functional
[17] = test system: Pseudomonas aeruginosa; assay: Potentiation of Clarithromycin antibacterial activity against Pseudomonas aeruginosa PAO1 assessed as clarithromycin MIC at 20 uM incubated for 16 hrs by broth microdilution method; type: functional; in short: as §1
[18] = test system: Acinetobacter baumannii; assay: Potentiation of Azithromycin antibacterial activity against Acinetobacter baumannii AB5075 assessed as azithromycin MIC at 10 uM incubated for 16 hrs by broth microdilution method; type: functional
[19] = test system: Acinetobacter baumannii; assay: Potentiation of Azithromycin antibacterial activity against Acinetobacter baumannii AB5075 assessed as azithromycin MIC at 5 uM incubated for 16 hrs by broth microdilution method; type: functional

With `Cl.Cl.Nc1nc(-c2ccc(NC(=O)Nc3cccc(-c4c[nH]c(N)n4)c3F)cc2F)c[nH]1` the “fold change (FC)” value [1] was “>=512”, the Stability [2] was 76% and the MIC [3] was no more than 0.062 µg/mL. The “fold change (FC)” value [4] was “>=512”, the MIC ([4]; Acinetobacter baumannii, AB5075) was no more than 0.062 µg/mL and the MIC [5] was greater than 200 µM. It also gave an MIC [6] of no more than 0.062 µg/mL, an MIC [7] of 4 µg/mL and an MIC [8] of 0.125 µg/mL. For the same compound, the MIC [9] was 0.25 µg/mL, the MIC [10] was no more than 0.062 µg/mL and the MIC [11] was 0.007 µg/mL. For the same compound, the selectivity ratio [12] was 287, the MIC [13] was 32 µg/mL and the MIC [14] was no more than 0.062 µg/mL. For the same compound, the “fold change (FC)” value [15] was 32, the MIC [16] was 0.125 µg/mL and the MIC [17] was 16 µg/mL. It also gave an MIC [18] of 0.125 µg/mL and an MIC [19] of 1 µg/mL.
